ChEMBL document CHEMBL3091397, “Structural effects on persister control by brominated furanones” (Bioorg Med Chem Lett, 2013)
Activity calls are given as the source filed them. The rule behind the calls is not given here.

Columns and labels:
Vibrio harveyi [1] = test: Toxicity in Vibrio harveyi ATCC BAA-1118 assessed as effect on cell viability after 1.5 hrs by bioluminescence assay; assay type: organism-based
Method in brief: (§1)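 V. harveyi BB886 QS reporter was exposed to furanones at various concentrations in the bioluminescence assay. Viable cells were counted as CFU after treatment.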

Vibrio harveyi [2] = test: Inhibition of AHL-mediated quorum sensing in Vibrio harveyi ATCC BAA-1118 at 0.5 ug/mL after 1.5 hrs by bioluminescence assay relative to control
Method in brief: (§2)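 V. harveyi BB886 reporter, which emits light in response to extracellular AHL, was incubated with or without furanone at various concentrations (Surette method, modified). Bioluminescence was normalized to viable CFU to give relative bioluminescence versus untreated.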

Pseudomonas aeruginosa [3] = test: Antibacterial activity against Pseudomonas aeruginosa PAO1 assessed as viability of persister cells at 2 ug/mL after 2 hrs
Pseudomonas aeruginosa [4] = test: Antibacterial activity against Pseudomonas aeruginosa PAO1 assessed as viability of persister cells at 200 ug/mL after 3.5 hrs; assay type: functional, organism-based
Method in brief: (§3)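 Isolated PAO1 persisters were given furanone at 2 µg/mL for 2 h. A portion of each sample then received 200 µg/mL ciprofloxacin for 3.5 h. Surviving persisters were counted as CFU.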

Pseudomonas aeruginosa [5] = test: Antibacterial activity against Pseudomonas aeruginosa PAO1 assessed as viability of persister cells at 2 ug/mL after 2 hrs; assay type: functional
Method in brief: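 Persisters isolated from P. aeruginosa PAO1 per an earlier protocol, exposed to furanone for 2 h. Viability was counted as CFU by plating on LB agar immediately after treatment.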

Pseudomonas aeruginosa [6] = test: Potentiation of ciprofloxacin-induced antibacterial activity against Pseudomonas aeruginosa PAO1 assessed as persister cells at 2 ug/mL after 3.5 hrs; assay type: functional, organism-based; method in brief: as §3
Vibrio harveyi [7] = test: Inhibition of AHL-mediated quorum sensing in Vibrio harveyi ATCC BAA-1118 at 30 ug/mL after 1.5 hrs by bioluminescence assay; method in brief: as §2
Vibrio harveyi [8] = test: Toxicity in Vibrio harveyi ATCC BAA-1118 assessed as effect on cell viability at 30 ug/mL after 1.5 hrs by bioluminescence assay; assay type: organism-based; method in brief: as §1
Vibrio harveyi [9] = test: Inhibition of AHL-mediated quorum sensing in Vibrio harveyi ATCC BAA-1118 at 10 ug/mL after 1.5 hrs by bioluminescence assay relative to control; method in brief: as §2
Vibrio harveyi [10] = test: Toxicity in Vibrio harveyi ATCC BAA-1118 assessed as effect on cell viability up to 10 ug/mL after 1.5 hrs by bioluminescence assay; assay type: organism-based; method in brief: as §1
Vibrio harveyi [11] = test: Inhibition of AHL-mediated quorum sensing in Vibrio harveyi ATCC BAA-1118 after 1.5 hrs by bioluminescence assay; method in brief: as §2
Vibrio harveyi [12] = test: Toxicity in Vibrio harveyi ATCC BAA-1118 assessed as effect on cell viability up to 60 ug/mL after 1.5 hrs by bioluminescence assay; assay type: organism-based; method in brief: as §1
Vibrio harveyi [13] = test: Inhibition of AHL-mediated quorum sensing in Vibrio harveyi ATCC BAA-1118 up to 60 ug/mL after 1.5 hrs by bioluminescence assay; method in brief: as §2
Pseudomonas aeruginosa [14] = test: Potentiation of ciprofloxacin-induced antibacterial activity against Pseudomonas aeruginosa PAO1 assessed as sensitive persister cells at 2 ug/mL after 3.5 hrs; assay type: functional; method in brief: as §3

| SMILES | inhibition (Vibrio harveyi [11]) | Activity (Vibrio harveyi [1]) | Activity (Pseudomonas aeruginosa [3]) | Activity (Pseudomonas aeruginosa [5]) | further results |
| --- | --- | --- | --- | --- | --- |
| O=C1OC(=C(Br)Br)C=C1C(Br)Br |  | Non-toxic | Active |  | inhibition (Vibrio harveyi [2]): 55.9% |
| O=C(O)c1cn(C2CC2)c2cc(N3CCNCC3)c(F)cc2c1=O |  |  |  |  | Activity (Pseudomonas aeruginosa [4]): inactive |
| CC1=CC(=C(Br)Br)OC1=O | Dose-dependent effect |  |  | inactive | Activity (Pseudomonas aeruginosa [6]): Active; inhibition (Vibrio harveyi [7]): Active; Activity (Vibrio harveyi [8]): Toxic; inhibition (Vibrio harveyi [9]): 100%; Activity (Vibrio harveyi [10]): Non-toxic |
| COC1=CC(=O)OC1 |  |  | inactive |  | Activity (Vibrio harveyi [12]): Non-toxic; inhibition (Vibrio harveyi [13]): inactive |
| O=C1OC(=C(Br)Br)C=C1CBr |  | Non-toxic |  | inactive | Activity (Pseudomonas aeruginosa [6]): Active; inhibition (Vibrio harveyi [2]): 91.2% |
| CC1=C(Br)C(Br)(C(Br)Br)OC1=O (stereo unspecified) | inactive | Non-toxic | Active |  |  |
| O=C1O/C(=C\Br)C(Br)=C1CBr | Active | Non-toxic | Active |  |  |

Now from value to molecule, other results behind:

| inhibition (Vibrio harveyi [11]) | SMILES | Activity (Vibrio harveyi [1]) | Activity (Pseudomonas aeruginosa [3]) | Activity (Pseudomonas aeruginosa [5]) | further results |
| --- | --- | --- | --- | --- | --- |
| inactive | CC1=CC(=O)OC1=O | Non-toxic | inactive |  |  |
| inactive | CC1=C(Br)C(C(Br)Br)OC1=O (stereo unspecified) | Non-toxic |  | 64.6% | Activity (Pseudomonas aeruginosa [14]): 99.99% |
